Assay results taken from ChEMBL document CHEMBL4364284, “Design, Synthesis, and Efficacy Testing of Nitroethylene- and 7-Nitrobenzoxadiazol-Based Flavodoxin Inhibitors against Helicobacter pylori Drug-Resistant Clinical Strains and in Helicobacter pylori-Infected Mice” (J Med Chem, 2019).
In brackets after ≈: the same amount, converted by molar mass. Activity calls are given as the source filed them. No cut-off for these calls is given here.

Legend:
[1] = Cytotoxicity against human HeLa cells assessed as reduction in cell viability by XTT assay; type: cell-based; details: read-out: MCC50
In short: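 HeLa cells grown in DMEM with 10% FBS, penicillin and streptomycin at 37 °C, 5% CO2; 30 000 cells/well. XTT viability read at 450 and 650 nm. MCC50 (50% lysis) came from viability-versus-concentration curves. Two experiments, each in triplicate.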

[2] = target: T1, Flavodoxin (Helicobacter pylori (strain ATCC 700392 / 26695) (Campylobacter pylori)) (UniProt O25776); test: Inhibition of flavodoxin in Helicobacter pylori SS1 assessed as reduction in bacterial growth measured after 48 hrs by resazurin staining-based microdilution method
T1 sequence (whole entry): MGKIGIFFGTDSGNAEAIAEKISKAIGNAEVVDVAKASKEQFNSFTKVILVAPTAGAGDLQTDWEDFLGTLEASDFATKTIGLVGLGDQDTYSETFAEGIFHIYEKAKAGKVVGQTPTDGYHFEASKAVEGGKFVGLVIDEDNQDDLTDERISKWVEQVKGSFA
In short: (§1)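 Broth microdilution in brain heart infusion with 4% FBS. Inoculum diluted to OD600 0.01. Two-fold dilutions from a DMSO stock cover 64–0.031 μg/mL, with DMSO ≤1% v/v. Incubated 48 h at 37 °C under microaerophilic conditions. MIC is the lowest concentration giving complete growth inhibition, read by resazurin colour change and confirmed by spotting on blood agar. Run twice in triplicate.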

[3] = target: T1, Flavodoxin (Helicobacter pylori (strain ATCC 700392 / 26695) (Campylobacter pylori)); test: Inhibition of flavodoxin in Mnz-resistant Helicobacter pylori NCTC 11637 ATCC 43504 assessed as reduction in bacterial growth measured after 48 hrs by resazurin staining-based microdilution method; details: Helicobacter pylori NCTC 11637 = CCUG 17874 = ATCC 43504; in short: as §1
[4] = target: T1, Flavodoxin (Helicobacter pylori (strain ATCC 700392 / 26695) (Campylobacter pylori)); test: Inhibition of flavodoxin in Helicobacter pylori ATCC 700392 26695 assessed as reduction in bacterial growth measured after 48 hrs by resazurin staining-based microdilution method; details: Helicobacter pylori 26695; in short: as §1
[5] = Therapeutic index, ratio of MCC50 for human HeLa cells to MIC for inhibition of flavodoxin in Helicobacter pylori SS1 assessed as reduction in bacterial growth; type: toxicity; details: HeLa cells versus Helicobacter pylori SS1, read-out: TI
In short: (§2)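 TI is MCC50/MIC. For MCC50, HeLa cells (30 000/well, DMEM with 10% FBS) were exposed to compound at 25–1000 μM final. Viability by XTT at 450/650 nm; MCC50 is the concentration giving 50% lysis from viability curves. Run twice in triplicate.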

[6] = Therapeutic index, ratio of MCC50 for human HeLa cells to MIC for inhibition of flavodoxin in Mnz-resistant Helicobacter pylori NCTC 11637 ATCC 43504 assessed as reduction in bacterial growth; type: toxicity; details: read-out: TI; in short: as §2
[7] = Therapeutic index, ratio of MCC50 for human HeLa cells to MIC for inhibition of flavodoxin in Helicobacter pylori ATCC 700392 26695 assessed as reduction in bacterial growth; type: toxicity; details: HeLa cells versus Helicobacter pylori ATCC 700392 26695, read-out: TI; in short: as §2
[8] = Toxicity in NMRI mouse infected with Helicobacter pylori SS1 assessed as change in body weight at 0.1 to 1 mg/100g, po administered daily via gavage for 8 days starting from 1 week post-infection; type: organism-based; details: in vivo
[9] = Toxicity in NMRI mouse infected with Helicobacter pylori SS1 assessed as change in appetite at 0.1 to 1 mg/100g, po administered daily via gavage for 8 days starting from 1 week post-infection; type: organism-based; details: in vivo
[10] = Toxicity in NMRI mouse assessed as change in body weight at 0.1 to 1 mg/100g, po administered daily via gavage for 8 days; type: organism-based; details: in vivo, 192 h
[11] = tested on: Helicobacter pylori; test: Antibacterial activity against Helicobacter pylori SS1 infected in NMRI mouse assessed as reduction in gastric colonization at 0.1 to 1 mg/100g, po administered daily via gavage for 8 days starting from 1 week post-infection and measured 8 days post-last dose; type: functional, organism-based
In short: (§3)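 From day 8, compound given daily by oral gavage for 8 days in 100 μL of 5–10% DMSO/95–90% olive oil. Sacrificed day 24; stomach homogenate CFU/g counted after 5 days microaerophilic culture at 37 °C. Infected vehicle-treated controls; Mann-Whitney U and unpaired t tests, p ≤ 0.05.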

[12] = target: T1, Flavodoxin (Helicobacter pylori (strain ATCC 700392 / 26695) (Campylobacter pylori)); test: Binding affinity to Helicobacter pylori flavodoxin by thermal upshift assay
[13] = target: T1, Flavodoxin (Helicobacter pylori (strain ATCC 700392 / 26695) (Campylobacter pylori)); test: Binding affinity to Helicobacter pylori flavodoxin by isothermal titration calorimetric method
[14] = tested on: Escherichia coli; test: Effect on growth of Escherichia coli DH5[alpha] after 48 hrs by resazurin-dye based microdilution assay; type: organism-based
[15] = tested on: Staphylococcus aureus; test: Effect on growth of Staphylococcus aureus ATCC 1228 after 48 hrs by resazurin-dye based microdilution assay; type: organism-based
[16] = Therapeutic index, ratio of MCC50 for human HeLa cells to MIC for inhibition of flavodoxin in metronidazole-resistant Helicobacter pylori isolate 1 assessed as reduction in bacterial growth; type: toxicity; details: read-out: TI; in short: as §2
[17] = Therapeutic index, ratio of MCC50 for human HeLa cells to MIC for inhibition of flavodoxin in metronidazole-resistant Helicobacter pylori isolate 2 assessed as reduction in bacterial growth; type: toxicity; details: read-out: TI; in short: as §2
[18] = Therapeutic index, ratio of MCC50 for human HeLa cells to MIC for inhibition of flavodoxin in metronidazole-resistant Helicobacter pylori isolate 3 assessed as reduction in bacterial growth; type: toxicity; details: read-out: TI; in short: as §2
[19] = Therapeutic index, ratio of MCC50 for human HeLa cells to MIC for inhibition of flavodoxin in clarithromycin/metronidazole-resistant Helicobacter pylori isolate 4 assessed as reduction in bacterial growth; type: toxicity; details: read-out: TI; in short: as §2
[20] = Therapeutic index, ratio of MCC50 for human HeLa cells to MIC for inhibition of flavodoxin in rifampicin-resistant Helicobacter pylori isolate 5 assessed as reduction in bacterial growth; type: toxicity; details: read-out: TI; in short: as §2
[21] = Therapeutic index, ratio of MCC50 for human HeLa cells to MIC for inhibition of flavodoxin in clarithromycin/metronidazole-resistant Helicobacter pylori isolate 6 assessed as reduction in bacterial growth; type: toxicity; details: read-out: TI; in short: as §2
[22] = Stability of the compound in DMSO-d6 at pH 1 incubated for 19 hrs under shaking condition by 1H-NMR analysis; type: physicochemical; details: pH 1, 19 h
[23] = Toxicity in NMRI mouse infected with Helicobacter pylori SS1 assessed as change in appetite at 1 to 20 mg/100g, po administered daily via gavage for 8 days starting from 1 week post-infection; type: organism-based; details: in vivo
In short: (§4)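 Compound in 5–10% DMSO/olive oil (100 μL) given by daily oral gavage for 8 days from day 8. Body weight and appetite were monitored during treatment; infected controls received vehicle alone.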

[24] = Toxicity in NMRI mouse infected with Helicobacter pylori SS1 assessed as change in body weight at 1 to 20 mg/100g, po administered daily via gavage for 8 days starting from 1 week post-infection; type: organism-based; details: in vivo; in short: as §4
[25] = Toxicity in NMRI mouse assessed as change in body weight at 1 to 20 mg/100g, po administered daily via gavage for 8 days; type: organism-based; details: in vivo, 192 h
[26] = tested on: Helicobacter pylori; test: Antibacterial activity against Helicobacter pylori SS1 infected in NMRI mouse assessed as bacterial eradication at 10 mg/100g, po administered daily via gavage for 8 days starting from 1 week post-infection and measured 8 days post-last dose relative to control; type: functional
In short: (§5)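 From day 8, 100 μL compound in 5–10% DMSO/95–90% olive oil by daily oral gavage for 8 days. Infected controls got vehicle. Killed day 24; stomach homogenates plated 5 days at 37 °C microaerophilic; CFU/g tissue versus control. Mann-Whitney U and unpaired t tests, p ≤ 0.05.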

[27] = tested on: Helicobacter pylori; test: Antibacterial activity against Helicobacter pylori SS1 infected in NMRI mouse assessed as bacterial eradication at 20 mg/100g, po administered daily via gavage for 8 days starting from 1 week post-infection and measured 8 days post-last dose relative to control; type: functional; in short: as §5
[28] = tested on: Helicobacter pylori; test: Antibacterial activity against Helicobacter pylori SS1 infected in NMRI mouse assessed as reduction in gastric colonization at 1 to 20 mg/100g, po administered daily via gavage for 8 days starting from 1 week post-infection and measured 8 days post-last dose; type: functional, organism-based
In short: as §5, with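 “Female 6-week-old SPF NMRI mice, seven per condition, infected orogastrically on days 1 and 3 with 100 μL Hp SS1 (5 × 10^8 CFU/mL). From” for “From”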

[29] = Toxicity in NMRI mouse infected with Helicobacter pylori SS1 assessed as change in body weight at 10 to 20 mg/100g, po administered daily via gavage for 8 days starting from 1 week post-infection; type: organism-based; details: in vivo
In short: (§6)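 Female 6-week-old SPF NMRI mice infected orogastrically with Hp SS1 on days 1 and 3. Compound in 5–10% DMSO/olive oil (100 μL) given by daily oral gavage for 8 days from day 8. Body weight and appetite were monitored during treatment; infected controls received vehicle alone.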

[30] = Toxicity in NMRI mouse infected with Helicobacter pylori SS1 assessed as change in appetite at 10 to 20 mg/100g, po administered daily via gavage for 8 days starting from 1 week post-infection; type: organism-based; details: in vivo; in short: as §6
[31] = Toxicity in NMRI mouse assessed as change in body weight at 10 to 20 mg/100g, po administered daily via gavage for 8 days; type: organism-based; details: in vivo, 192 h
[32] = tested on: Helicobacter pylori; test: Antibacterial activity against Helicobacter pylori SS1 infected in NMRI mouse assessed as bacterial eradication at 20 mg/100g, po administered daily via gavage for 8 days starting from 1 week post-infection and measured 8 days post-last dose; type: functional, organism-based
In short: as §3, with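 “Female 6-week-old SPF NMRI mice, 7 per condition, infected orogastrically on days 1 and 3 with 100 μL Hp SS1 (5 × 10^8 CFU/mL). From” for “From”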

[33] = tested on: Helicobacter pylori; test: Antibacterial activity against Helicobacter pylori SS1 infected in NMRI mouse assessed as reduction in gastric colonization at 20 mg/100g, po administered daily via gavage for 8 days starting from 1 week post-infection and measured 8 days post-last dose; type: functional, organism-based
In short: as §3, with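 “Female 6-week-old SPF NMRI mice, 7 per condition, infected orogastrically on days 1 and 3 with 100 μL Hp SS1 (5 × 10^8 CFU/mL). From” for “From”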

SMILES	CC50 [1]	MIC [2]	MIC [3]	MIC [4]	selectivity ratio [5]	selectivity ratio [6]	selectivity ratio [7]	Activity [12]	Activity [13]	Activity [14]	Activity [15]	further results
O=[N+]([O-])/C=C/c1cc(C(F)(F)F)cc(C(F)(F)F)c1	15 µM	1.8 µM (≈ 0.513 µg/mL)	3.5 µM (≈ 0.998 µg/mL)	1.8 µM (≈ 0.513 µg/mL)	8.3	4.3	8.3	Active	Active	Non-Toxic	Non-Toxic	Activity [8]: Non-Toxic; Activity [9]: Non-Toxic; Activity [10]: Non-Toxic; Activity [11]: inactive
COc1ccc(C[S+]([O-])c2ccc(N)c3nonc23)cc1 (centres undefined)	> 1000 µM	105 µM (≈ 31.9 µg/mL)	53 µM (≈ 16.1 µg/mL)	26 µM (≈ 7.89 µg/mL)	> 9.5	> 19	> 39	Active	Active	Non-Toxic	Non-Toxic	selectivity ratio [16]: 9.5; selectivity ratio [17]: 9.5; selectivity ratio [18]: 9.5; selectivity ratio [19]: 9.5; selectivity ratio [20]: 9.5; selectivity ratio [21]: 9.5; Stability [22]: Stable; Activity [23]: Non-Toxic; Activity [24]: Non-Toxic; Activity [25]: Non-Toxic; Activity [26]: 5%; Activity [27]: 60%; Activity [28]: Active
NCCc1cc(C(F)(F)F)cc(C(F)(F)F)c1	> 500 µM	> 249 µM	31 µM (≈ 7.97 µg/mL)	31 µM (≈ 7.97 µg/mL)	–	> 16	> 16	Active	Active	Non-Toxic	Non-Toxic	Activity [29]: Non-Toxic; Activity [30]: Non-Toxic; Activity [31]: Non-Toxic; Activity [32]: Active; Activity [33]: Active
